Source: PubChem BioAssay AID1325 (NMMLSC, 2008)
Screen size: about 190,000 compounds; about 200 (0.11%) were called active.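 How the source made its calls: active means inhibition above 80%; inactive means the rest.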 The list comes from a sample in which actives are over-represented; it also holds similar structures and randomly drawn compounds.

Each compound was assayed against Broad substrate specificity ATP-binding cassette transporter ABCG2 (Homo sapiens) (UniProt Q9UNQ0) (assay: ABCG2 efflux pump inhibitors, primary screen, multiplex with ABCB1, IgMXP3 cells, flow cytometry (AID 1325)). Settings: JC-1 efflux, at 6.6 µM, hits give high values.
Sequence of Broad substrate specificity ATP-binding cassette transporter ABCG2 (Homo sapiens) (Q9UNQ0 whole entry, looked up): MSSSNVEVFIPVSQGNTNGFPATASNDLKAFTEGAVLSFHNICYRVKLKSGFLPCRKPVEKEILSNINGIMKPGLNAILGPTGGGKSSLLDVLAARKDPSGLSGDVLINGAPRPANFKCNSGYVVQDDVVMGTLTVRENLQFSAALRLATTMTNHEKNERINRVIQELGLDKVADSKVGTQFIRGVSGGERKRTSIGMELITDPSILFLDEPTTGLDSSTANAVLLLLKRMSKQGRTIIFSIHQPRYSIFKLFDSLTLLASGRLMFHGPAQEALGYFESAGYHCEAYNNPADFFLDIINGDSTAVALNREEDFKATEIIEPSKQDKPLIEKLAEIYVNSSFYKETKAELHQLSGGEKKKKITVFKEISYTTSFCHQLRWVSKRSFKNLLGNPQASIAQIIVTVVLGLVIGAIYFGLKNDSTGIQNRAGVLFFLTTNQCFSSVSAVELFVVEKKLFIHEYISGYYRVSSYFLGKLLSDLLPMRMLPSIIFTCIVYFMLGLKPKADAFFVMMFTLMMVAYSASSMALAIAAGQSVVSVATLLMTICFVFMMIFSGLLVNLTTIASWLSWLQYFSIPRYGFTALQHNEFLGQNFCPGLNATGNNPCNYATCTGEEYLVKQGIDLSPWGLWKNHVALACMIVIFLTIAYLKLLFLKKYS
In short: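 Test system: IgMXP3 (ABCG2) plus far-red-tagged CCRF-Adr (ABCB1) cells. Reagent: JC-1 dye as substrate. Timing: 10 min exposure at 25 °C with rotation, no wash. Measured by: flow cytometric JC-1 green MFI at 530 nm. Read-out: percent efflux inhibition, scaled nicardipine 100% to DMSO 0%. Control set: nicardipine and DMSO wells.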

Compound | inhibition
Clc1ncn(CCOc2ccccc2)c1Cl | 1.15% (inactive)
CCN(CC)c1ccc([N+](=O)[O-])cc1C(=O)O | 3.47% (inactive)
Cc1ccc(O)c(NC(=S)NC(=O)COc2ccc(Br)cc2)c1 | 3.88% (inactive)
CCc1ccc(NC(=O)c2ccc(Cn3cc([N+](=O)[O-])cn3)cc2)cc1 | 1.22% (inactive)
COc1ccccc1NC(=O)/C=C/C(=O)O | 3.21% (inactive)
COc1cc(NC(=O)c2cccnc2SC)cc(OC)c1 | 11.7% (inactive)
COc1ccc(C)cc1NC(=O)Nc1ccccc1SC | 13.2% (inactive)
Cc1cc(C)cc(NC(=O)Cn2cnc3c(nnn3Cc3ccc(F)cc3)c2=O)c1 | 0.29% (inactive)
CN(C)c1nnnn1-c1ccc(Cl)cc1 | 1.39% (inactive)
COc1ccc(C)cc1NC(=O)C(Sc1ccccc1)c1ccccc1 (configuration not stated) | 91.6% (active)
CC(C)CCN1C(=O)c2ccc(C(=O)Nc3cccc(S(N)(=O)=O)c3)cc2C1=O | -4.62% (inactive)
Cc1c(Br)c([N+](=O)[O-])nn1CC(=O)N1CCN(Cc2ccccc2)CC1 | 2.55% (inactive)
CC(CCn1cccn1)NC(=O)CCc1nnc(CCc2ccccc2)o1 (configuration not stated) | -0.02% (inactive)
CC(=O)NC1C(Oc2ccc(C=O)cc2)OC(COC(C)=O)C(OC(C)=O)C1OC(C)=O (configuration not stated) | 0.63% (inactive)
Cc1ccc(NC(=O)NC(=O)CSc2nnc(-c3ccc(OC(F)F)cc3)n2N)c(C)c1 | 4.7% (inactive)
Cc1ccc(NS(=O)(=O)c2cccs2)cc1S(=O)(=O)N1CCCCCC1 | 0.74% (inactive)
CCOc1ccc(NC(=O)c2cc(C)nc3ccccc23)cc1 | 4.37% (inactive)
COc1ccc(OCCNS(=O)(=O)Cc2ccccc2)cc1 | 2.18% (inactive)
Cc1c(Cl)cccc1NC(=S)N(Cc1ccccc1)Cc1cccnc1 | 3.04% (inactive)
CN(C)c1ccc2c(=O)[nH][nH]c(=O)c2c1 | 2.2% (inactive)
Cc1ccc2c(c1)C(O)(CC(=O)c1cccc(-n3cccc3)c1)C(=O)N2 (configuration not stated) | 16.3% (inactive)
CCc1nnc(NC(=O)c2cccc(S(=O)(=O)N(C)c3ccc(OC)cc3)c2)s1 | 3.19% (inactive)
C=CCNC(=O)CC12CC3CC(C1)CC(CC(=O)NCC=C)(C3)C2 | 0.78% (inactive)

Compound | inhibition
CC(=O)c1ccc(NC(=O)Nc2ccc([N+](=O)[O-])cc2C)cc1 | 28.4% (inactive)
COc1ccc(-n2c(C)cc(C(=O)CSc3nnc(-c4cccs4)o3)c2C)cc1 | 4.95% (inactive)
O=C(Nc1ccccc1C(=O)O)c1cc(S(=O)(=O)N2CCCCC2)cs1 | -0.42% (inactive)
O=C(CSc1ccc(-c2ccco2)nn1)NCc1ccc2c(c1)OCO2 | 0.73% (inactive)
CN(C)c1ccc(C=C2C(=O)OC3(CCCC3)OC2=O)cc1 | 0.11% (inactive)
O=C1OCC2=C1C(c1ccccc1)CC(=O)N2c1cccc(F)c1 (configuration not stated) | 10.8% (inactive)
Cc1ccc2nc(SCc3cn4c(C)cc(C)nc4n3)[nH]c2c1 | 7.53% (inactive)
Cn1c(CCC(=O)OCC(=O)NCc2ccccc2Cl)nc(=O)c2ccccc21 | 1.08% (inactive)
Cc1nc2cc(NCc3cccs3)ccc2n1C | 0.91% (inactive)
CCNC(=O)CC1C(=O)N(c2ccc(OC)cc2)C(=S)N1CCc1ccncc1 (configuration not stated) | -0.76% (inactive)
COc1cccc2cc(/C(C)=N/NC(=O)c3ccco3)oc12 | 6.63% (inactive)
COc1ccc(C2(CNC(=O)Cc3ccc(OC)c(OC)c3)CCCC2)cc1 | 2.77% (inactive)
O=C(Cc1c[nH]c2ccccc12)N/N=C/c1cccc(F)c1 | 88.7% (active)
CCO/N=C(/C)c1c(O)cc(-c2ccccc2)n(-c2ccccc2)c1=O | 32.1% (inactive)
COC(=O)c1ccc(CSc2nncn2N)cc1 | -1.84% (inactive)
C=CCC1(CC=C)CCCN1C(=O)CC1C(=O)NCCN1Cc1ccccc1OC (configuration not stated) | 4.22% (inactive)
COc1ccc(CN(C)Cc2nc3cc(OC)c(OC)cc3c(=O)[nH]2)c(OC)c1 | 3.26% (inactive)
Cn1c(=O)c2c(nc(N/N=C/c3cccs3)n2Cc2ccc(Br)cc2)n(C)c1=O | 8.74% (inactive)
O=C(CCCOc1ccc(Cl)cc1Cl)NNC(=O)C1CCC1 | 8.42% (inactive)
C#CCOCCOCCOCCNc1nc(N2CCN(C(=O)[C@H](Cc3ccc(O)cc3)n3cc(C(N)CC(C)C)nn3)CC2)nc(N2CCN(C(=O)[C@H](CCC(=O)O)n3cc(C(N)[C@H](C)CC)nn3)CC2)n1 (some centres not stated) | -1.91% (inactive)
O=C(Nc1ccc(C(=O)O)cc1)/C(=C/c1ccc([N+](=O)[O-])cc1)NC(=O)c1ccccc1 | 2.36% (inactive)
O=C(CC(=O)N/N=C\c1ccc(F)cc1)NCCc1ccccc1 | 1.18% (inactive)
O=C(c1cncc(Br)c1)N1CCN(c2ccc([N+](=O)[O-])cc2)CC1 | 34.2% (inactive)

Compound | inhibition
COc1ccc(Cl)cc1N(CC(=O)N/N=C/c1ccc(OCC(N)=O)cc1)S(C)(=O)=O | 8.83% (inactive)
COc1cccc(C2CC(c3ccccc3)=NN2S(=O)(=O)c2ccccc2)c1OC (configuration not stated) | 5.72% (inactive)
CCC(CC)c1nnc(NC(=O)c2nn(C)c(=O)c3ccccc23)s1 | 6.7% (inactive)
Cc1ccc(C)c(NS(=O)(=O)c2ccc(OCC(=O)NCc3cccnc3)cc2)c1 | 0.12% (inactive)
Cc1ccc(OCc2nnc(SC3CCc4ccccc4C3=O)n2C)cc1 (configuration not stated) | 1.34% (inactive)
CN(C)C(=O)c1cccn(Cc2cccc(C(F)(F)F)c2)c1=O | -0.69% (inactive)
c1ccc(-n2nnnc2-c2cccnc2)cc1 | 1.93% (inactive)
C[N+]1(CC(O)COc2ccccc2)CCN(C(=O)c2ccc([N+](=O)[O-])cc2)CC1 (configuration not stated) | 4.9% (inactive)
O=C(Cn1cc(C(F)(F)F)ccc1=O)N/N=C/c1ccc(Cl)cc1Cl | -1.56% (inactive)
COc1ccccc1CN(C)c1nnnn1-c1ccccc1 | -0.06% (inactive)
COc1ccccc1NC(=S)N1CCC(NC(=O)C23CC4CC(CC(C4)C2)C3)CC1 | -0.01% (inactive)
CCOc1ccc(-n2cnnn2)cc1S(=O)(=O)N1CCC(C)CC1C (configuration not stated) | 0.53% (inactive)
COc1ccc(CNC(=O)CN(Cc2ccc(Cl)cc2)S(C)(=O)=O)cc1 | 3.97% (inactive)
CCN1CCN(C(=O)CN(C)S(=O)(=O)c2ccc3ccccc3c2)CC1 | 0.1% (inactive)
COCCCNC(=O)/C=C/c1ccc(OCc2c(F)cccc2Cl)cc1 | 3.58% (inactive)
COc1ccc(C(=O)COC(=O)c2nn(C)c(=O)c3ccccc23)c(OC)c1 | 8.17% (inactive)
O=C(Oc1cccc(N2C(=O)C3C4c5ccccc5C(c5ccccc54)C3C2=O)c1)c1ccco1 (configuration not stated) | 0.99% (inactive)
COc1ccc(CN2CCCC(C(=O)c3ccc(Cl)cc3)C2)cc1Cn1cncn1 (configuration not stated) | 2.66% (inactive)
Cc1ccc(OCC(=O)NNC(=S)NCc2ccccc2)cc1 | -1.33% (inactive)
O=C(Nc1ccc(Br)c2cccnc12)c1ccc(Cn2cc([N+](=O)[O-])cn2)o1 | 1.01% (inactive)
O=C(c1ccc(-c2ccccc2)cc1)C1CCCN(C(=O)c2cncs2)C1 (configuration not stated) | 3.81% (inactive)
COc1cccc(NC(=O)c2ccc(Cn3cc([N+](=O)[O-])cn3)o2)c1 | 89.2% (active)
CCOc1cc(/C=N/NC(=O)c2ccc(CSc3nncn3C)cc2)ccc1OCC(=O)N1CCOCC1 | -0.51% (inactive)

Compound | inhibition
Cc1ccc(S(=O)(=O)NCCc2nnc3ccc(SCc4cccnc4)nn23)cc1 | 0.68% (inactive)
CCOCC(=O)Nc1sc2c(c1C(=O)OCC)CCCC2 | 104% (active)
O=C(NC1CC1)C1CCCN(C(=O)NC2CCCCC2)C1 (configuration not stated) | 6.29% (inactive)
O=C(N/C(=C\c1ccc(F)cc1)C(=O)N1CCCCCC1)c1ccccc1 | 0.94% (inactive)
CC1(C)CC(=O)c2c(n(S(=O)(=O)c3ccccc3)c3ccc(NS(=O)(=O)c4ccccc4)cc23)C1 | -0.92% (inactive)
CN(C)c1ccc(/C=N/Nc2cc(N3CCOCC3)nc(N3CCOCC3)n2)cc1 | 5.63% (inactive)
COc1ccc(N2C(=O)/C(=C\c3ccco3)N=C2SCC(N)=O)cc1Cl | 0.72% (inactive)
COc1cccc(OC)c1C(=O)Nc1ccc(Cc2ccncc2)cc1 | 1.46% (inactive)
O=C(NNC(=S)Nc1ccc(Br)cc1Cl)c1ccco1 | -9.07% (inactive)
CCN(C(=O)Cc1nc(N)n[nH]1)C1(C(=O)Nc2ccccc2)CCCCC1 | 2.7% (inactive)
CC(=O)N1CCc2cc(Br)cc(S(=O)(=O)CCC(=O)Nc3c(C)n(C)n(-c4ccccc4)c3=O)c21 | -0.95% (inactive)
O=C(Cc1csc(Nc2nc(=S)[nH]c3ccccc23)n1)NCCCN1CCN(c2cccc(Cl)c2)CC1 | 3.5% (inactive)
COc1cc(N2C(=O)c3ccccc3C2=O)c(Cl)cc1C(=O)OCC(=O)N1CCOCC1 | 2.21% (inactive)
O=C(NNC1=NCCC1)c1cccc(S(=O)(=O)N2CCCCC2)c1 | -6.82% (inactive)
CC(=O)Nc1sc2c(c1C(c1cccc(F)c1)N1CCN(CCO)CC1)CCCC2 (configuration not stated) | -0.02% (inactive)
Cc1ccc(N2C(=O)SC(N(CC(=O)O)c3ccc(C)cc3)C2=O)cc1 (configuration not stated) | 1.16% (inactive)
Cc1ncc([N+](=O)[O-])n1CCOC(=O)c1ccc(Br)cc1 | 9.29% (inactive)
S=c1[nH]nc(NCCc2ccccc2)s1 | 0.35% (inactive)
COc1cccc(NC(=O)CC(c2ccc(OC(C)C)cc2)c2ccccc2OC)c1 (configuration not stated) | 10.9% (inactive)
COCCNC(=O)CCCn1c(=O)c2ccccc2n(Cc2cccc([N+](=O)[O-])c2)c1=O | 3.38% (inactive)
O=C(NCCCN1CCOCC1)c1ccc([N+](=O)[O-])cc1[N+](=O)[O-] | 1.56% (inactive)
O=C(COC(=O)c1ccccc1)Nc1cccc(S(=O)(=O)N2CCOCC2)c1 | 8.84% (inactive)
COC(=O)Cc1csc(/N=C/c2c(O)n(-c3cccc(C(F)(F)F)c3)c(=O)c3ccccc23)n1 | -1.85% (inactive)
